LMPTP block = LMPTP (human) inhibition. P24666. recombinant LMPTP-A, OMFP fluorogenic substrate, fluorescence intensity. inhibition, % at 20 µM. 360,000 compounds, 0.22% hits;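 active = compounds that cut the enzyme signal by at least half of the control window in the single-dose screen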;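 also: plate controls were DMSO wells with enzyme plus substrate for no effect and substrate without enzyme for full effect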
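Material: LMPTP-A; amount: 0.625 nM enzyme; doses: single 20 µM dose; times: reaction 50 min, room temperature, dark; technique: fluorescence intensity of OMFP turnover product; benchmarks: no-enzyme and uninhibited controls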
Rpn11 block = inhibitors of human proteasome Rpn11; 360,000 compounds, 0.59% hits; inhibition, % at 20 µM; human 26S proteasome, Ub4-pepOG fluorescence polarization; 20S core pre-blocked with epoxomicin; O00487;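 active = inhibition at 20 µM, scaled to each plate's controls, above about 33%, limit read from the data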
Scp1 inh = inhibitors of human Scp-1 phosphatase. Q9GZU7. Recombinant Scp1, phosphopeptide, malachite green phosphate absorbance. inhibition, % at 20 µM. 340,000 compounds, 0.88% hits. AID 493091;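 active = inhibition above about 50% at 20 µM, limit read from the data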;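 also: plate controls were DMSO wells with enzyme for no effect and wells lacking enzyme for full effect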
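System: SCP-1 catalytic domain; Reagent: Phospho 17-mer peptide substrate; Doses: one concentration, 20 µM, with 1.0% DMSO; Incubation: 45 min room-temperature reaction, 5 min colour, 30 min stabiliser; Signal: Phosphate-binding colour reagent, absorbance read at 630 nm.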
DNMT1 inh = inhibitors of human DNMT1 | P26358 | DNMT1 molecular beacon, Hinp1I cleavage, fluorescence | inhibition (reported as % activation of signal), % at 10 µM | 360,000 compounds, 0.83% hits | AID 588458; in the data active = inhibition above about 50%
STEP block = STEP (human) phosphatase inhibition. P54829. recombinant STEP, OMFP fluorogenic substrate, fluorescence. inhibition, % at 20 µM. 360,000 compounds, 0.25% hits. AID 588621;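 active = inhibition at 20 µM, scaled per plate between control wells, above about 37%, limit read from the data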;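 also: 0% = DMSO with enzyme and substrate and 100% = substrate only without enzyme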
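Material: STEP (striatal-enriched tyrosine phosphatase) enzyme, cell-free | Medium: 50 mM Bis-Tris pH 6.0 with 2.5 mM DTT and 0.005% Tween 20 | Read-out: Percent inhibition scaled to no-enzyme and uninhibited-enzyme controls, plate-pattern corrected | Signal: Fluorescence read at 480 nm ex / 540 nm em | Times: 20 min reaction, room temperature, in the dark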
SUMO1-SIM PPI = modulators of human SUMO1-mediated protein-protein interactions | AID 602429 | SUMO1 binding to a labelled peptide, TR-FRET, 1 h | inhibition, % at 20 µM | 360,000 compounds, 0.33% hits | P63165; in the data active = inhibition above about 37%
Scp-1 conf = confirmation of human Scp-1 phosphatase inhibitors; shares compounds with Scp1 inh; recombinant SCP-1 catalytic domain, phosphate release, malachite green absorbance; inhibition, % at 20 µM; 2,500 compounds, 61% hits;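 also: plate controls were DMSO with enzyme for no effect and buffer wells lacking enzyme for full effect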
Scp-1 MG ctr = interferes with malachite green readout, flagging false Scp-1 hits | shares compounds with Scp1 inh | Colorimetric interference counterscreen, malachite green absorbance 630 nm | apparent inhibition (interference), % at 20 µM | 2,500 tested, under 10 active | AID 540313;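 also: compounds added after enzyme reaction finished so only phosphate colour detection is probed; plate controls were DMSO wells with completed Scp-1 reaction for no effect and substrate wells lacking enzyme for full effect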
Scp1 DSF = validation of human Scp-1 inhibitors by thermal shift binding. shares compounds with Scp1 inh. Recombinant SCP1, Sypro Orange thermal shift Tm. thermal shift relative to vanadate control, % at 40 µM. 1,500 compounds, 25% hits. AID 540329;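 active = substances whose mean melting-temperature shift, as a percentage of the reference inhibitor's shift, reaches about 5.3%, limit read from the data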;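 also: 0% = Tm of DMSO wells and 100% = Tm with sodium orthovanadate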
An asterisk follows results filed as active; . = no result given. An excerpt weighted towards active compounds, which were near 2.3% of everything screened.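 The calls were made as follows, unless noted: active = inhibition of at least 30% at 20 µM; inactive = the rest.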

SMILES	LMPTP block	Rpn11 block	Scp1 inh	DNMT1 inh	STEP block	SUMO1-SIM PPI	Scp-1 conf	Scp-1 MG ctr	others
COc1ccccc1NC(=O)CSc1ccc(-c2ccccn2)nn1	0	9	-5	1	1	8	.	.
C=C(C)c1ccccc1	2	4	-6	0	0	-1	.	.
O=[N+]([O-])c1ccc2nc(-c3ccccc3)n(OCc3ccc(Cl)cc3)c2c1	4	-10	59*	14	6	1	51*	-5	Scp1 DSF=6.2*
Nc1ncnc2c1ncn2[C@@H]1O[C@H](C(=O)NCC2CCN(Cc3ccccc3)CC2)[C@@H](O)[C@H]1O	-1	-8	.	7	0	2	.	.
O=C(c1ccco1)N1CCN(Cc2nnnn2C2CCCCC2)CC1	-3	-1	-2	-1	0	-7	.	.
C[n+]1cccc(C(=O)NNC(=O)C23CC4CC(CC(C4)C2)C3)c1	0	-8	102*	-4	-1	1	13	-15
COc1ccc(S(=O)(=O)N(C)C[C@H]2Oc3c(NC(=O)Nc4c(C)noc4C)cccc3C(=O)N([C@@H](C)CO)C[C@H]2C)cc1	-2	4	56*	-3	0	0	1	-16
Cc1ccc(-c2nc(NC(=O)CSc3ncn[nH]3)ns2)cc1	-1	-2	-11	25	3	-10	.	.
CCOc1ccc(S(=O)(=O)Nc2cc(NS(=O)(=O)c3ccc(OCC)cc3)cc(C(=O)O)c2)cc1	16	-8	55*	32	1	17	.	.
OC1CCC2CN3CCc4c([nH]c5ccccc45)C3CC2C1 (stereo unspecified)	4	-50	.	-8	-4	-17	.	.
Cc1ccc(F)cc1C(=O)N1CCCC1(C)C(=O)NCC(C)C (stereo unspecified)	-1	2	.	5	0	0	.	.
O=C(COC(=O)c1ccc(Cl)cc1O)NC(=O)C1CCCCC1	-1	0	-8	-1	4	5	.	.
COc1cccc(NC(=O)C2CCCCC2)c1	0	-2	70*	2	1	-1	0	-10
COc1ccc(-c2nc(CS(=O)(=O)CC(=O)NCCCN3CCN(C)CC3)c(C)o2)cc1	-5	-5	-6	0	6	0	.	.
CCc1nnc(NC(=O)C2(C)COC(c3ccccc3)OC2)s1 (stereo unspecified)	-1	2	55*	0	0	0	-5	-4
CC(C)C[C@H]1CNC(=O)C(=O)N1C[C@H](C)NC(=O)Cc1ccccc1	-2	-7	-6	3	0	-6	2	-5
COc1ccc(C(=O)C2CCCN(C(=O)c3noc4c3CCCC4)C2)c(C)c1 (stereo unspecified)	0	-1	-9	1	6	3	.	.
Cc1nc2sc(C(=O)Nc3ccccc3Cc3ccccc3)c(C)c2c(=O)[nH]1	2	2	-2	8	2	-9	.	.
Nc1ccc(C(=O)Nc2ccc3c(O)cc(S(=O)(=O)O)cc3c2)cc1	21	3	53*	12	3	20	46*	-17	Scp1 DSF=11*
O=C(CN1C(=O)C2CC=CCC2C1=O)NC1CCCc2ccccc21 (stereo unspecified)	-2	1	-5	0	-2	-2	.	.
Cc1onc(C(=O)NCc2ccccn2)c1[N+](=O)[O-]	-1	-10	3	2	-2	-9	.	.

Source: PubChem BioAssay
